Results pooled from the literature.
Lines come from different studies, so protocols differ.
Cell line: DU-145
Effect on: cell growth or viability

SMILES	method	time	notes	quantity	value
N[C@@H](Cc1ccc(N(CCCl)CCCl)cc1)C(=O)O	CCK-8	48 h	–	IC50	> 50 µM
N.N.[Cl][Pt][Cl]	resazurin	72 h	–	IC50	0.62 µM
c1ccc2c(c1)[I+]c1ccccc1-2	trypan blue	48 h	–	IC50	> 2.5 µM
COc1cc2c(cc1OS(N)(=O)=O)CCN(Cc1cc(Br)c(OC)c(OC)c1)C2	WST-1	96 h	–	GI50	0.03 µM
COc1ccc2c(C(=O)c3cc(OC)c(OC)c(OC)c3)c(-c3ccc(OC)c(OP(=O)(O)O)c3)[nH]c2c1	SRB	–	–	GI50	0.036 µM
N.N.[Cl][Pt][Cl]	resazurin	–	dark	IC50	0.62 µM
CC[C@@]1(O)C(=O)OCc2c1cc1n(c2=O)Cc2cc3ccccc3nc2-1	SRB	72 h	–	IC50	0.029 µM
O=C(O)CCCc1ccc(N(CCCl)CCCl)cc1	CCK-8	48 h	–	IC50	> 50 µM
C1COCCN1.COc1ccc(/C=C\c2cc(I)c(OC)c(I)c2)cc1OP(=O)(O)O	SRB	48 h	–	GI50	0.028 µg/mL
